Shown are actives, neighbours in structure and some others; about 1.8% of the full set was active somewhere.
Fam108B inh: Fam108B inhibition, counter-screen for RBBP9 inhibitors; recombinant Fam108B, FP-Rh probe fluorescence polarization; inhibition, % at 9.51 µM; 300,000 tested, 0.33% active;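 active = inhibition above the screen mean inhibition plus 3 SD, computed separately per campaign, cut at about 18% in these data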;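 note: inhibitors lower polarization as less probe binds the enzyme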
TCR-CD3 inh: blocks the human TCR-CD3 interaction | TAMRA-labeled TCR probe fluorescence, biochemical | inhibition, % at 9.4 µM | 360,000 tested, 0.37% active | AID 651800; in the data active = inhibition above about 19%;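 note: recombinant mutant TCR 2C K166C tagged with TAMRA read by polarization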
mABHD4 FP: inhibits mouse alpha/beta hydrolase domain 4; inhibition, % at 8.92 µM; AID 720543; purified mABHD4, FP-Rh probe fluorescence polarization; 370,000 tested, 0.54% active; Q8VD66;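 active = inhibition exceeding the mean over every tested compound plus 3 SD, cut at about 30% in these data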
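Assay system: mABHD4 protein; medium: HEPES pH 7.0, NaCl, Pluronic buffer; dosing: 8.92 µM, single dose; schedule: 45 min + 60 min at 25 °C; signal: FP readout, ex 525 nm / em 598 nm; read-out: normalized percent inhibition of probe labeling; repeats: single replicate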
HTRA1 inhibitor: HTRA1 (human) protease inhibition | AID 504803 | inhibition, % at 5.96 µM | recombinant HTRA1, FP-rhodamine activity-based probe, fluorescence polarization | Q92743 | 340,000 tested, 0.5% active; in the data active = inhibition above about 36%
SIAE inh: blocks human sialic acid acetylesterase; inhibition, % at 9.66 µM; SIAE FP-Rh probe binding, fluorescence polarization; 370,000 tested, 0.69% active; Q9HAT2;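 active = inhibition above a cutoff: mean of compounds within the control limits plus 3 SD of those, cut at about 17% in these data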
Target sequence (Q9HAT2 whole entry, looked up): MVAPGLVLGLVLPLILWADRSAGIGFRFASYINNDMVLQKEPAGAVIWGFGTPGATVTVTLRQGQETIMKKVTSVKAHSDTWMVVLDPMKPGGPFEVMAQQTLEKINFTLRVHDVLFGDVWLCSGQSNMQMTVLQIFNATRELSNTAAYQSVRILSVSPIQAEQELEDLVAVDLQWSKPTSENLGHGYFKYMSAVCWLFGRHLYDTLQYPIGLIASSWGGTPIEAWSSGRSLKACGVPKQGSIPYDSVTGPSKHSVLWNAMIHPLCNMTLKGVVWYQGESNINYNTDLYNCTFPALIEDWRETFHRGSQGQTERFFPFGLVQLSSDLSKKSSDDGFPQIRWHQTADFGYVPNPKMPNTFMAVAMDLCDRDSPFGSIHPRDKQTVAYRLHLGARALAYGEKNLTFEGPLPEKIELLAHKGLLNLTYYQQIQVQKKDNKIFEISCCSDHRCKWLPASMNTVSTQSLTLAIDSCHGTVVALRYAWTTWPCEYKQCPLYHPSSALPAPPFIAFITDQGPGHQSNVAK
PME-1 inh: PME-1 (human) inhibition; recombinant PME-1, FP-Rh probe fluorescence polarization; AID 2130; 320,000 tested, 0.53% active; Q9Y570; inhibition, % at 5.9 µM;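 active = inhibition above the campaign mean of all compounds plus 3 SD, cut at about 26% in these data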;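 note: competitive labeling of PME-1 active site by serine hydrolase directed probe; inhibitors block probe labeling so polarization falls and inhibition rises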
ABHD4 confirm: ABHD4 (mouse) inhibition, FP confirmation. shares compounds with mABHD4 FP. purified mABHD4, FP-Rh probe fluorescence polarization. inhibition, % at 8.92 µM. 1,800 tested, 55% active;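 active = mean inhibition across replicates above the hit cutoff set in the primary screen, cut at about 30% in these data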
Numbers stand for hits; n = inactive; x = not tested or not shown.

SMILES	Fam108B inh	TCR-CD3 inh	mABHD4 FP	HTRA1 inhibitor	SIAE inh	PME-1 inh	ABHD4 confirm
O=C1NC(=O)/C(=C\c2ccc(O)cc2O)S1	n	n	30	n	n	n	n
COc1cc(/C=C2\SC(=S)N(Nc3ccccc3)C2=O)cc(OC)c1OC	n	n	33	n	n	n	40
C[C@@H]1CN([C@@H](C)CO)C(=O)CCCn2nncc2CO[C@@H]1CN(C)S(=O)(=O)c1ccc2c(c1)OCCCO2	x	n	n	n	n	x	x
CN(C)CCNC(=O)c1nn(C)c2c1CCc1ccccc1-2	n	n	n	n	n	n	x
O=C(NCc1ccccc1)C(c1ccncc1)N(C(=O)c1csnn1)c1cccc(F)c1 (configuration not stated)	n	n	n	n	n	n	x
Cn1cc(/C=C(\NC(=O)c2ccccc2Cl)C(=O)N2CCOCC2)c2ccccc21	n	n	n	n	n	n	x
N#C/C(=C\c1ccc(-c2ccccc2)o1)C(=O)Nn1cnnc1	n	n	47	n	n	n	n
NC(=O)c1ccsc1NC(=O)c1ccc([N+](=O)[O-])o1	x	n	50	n	n	x	56
Nc1ccc(NC(=O)c2ccccc2)c2c1C(=O)c1ccccc1C2=O	n	n	n	n	n	n	x
CCc1ccc(Nc2n[n+](-c3ccccc3)c(-c3c(Cl)cccc3Cl)s2)cc1	n	n	42	n	n	n	47
CCCC(=O)N1CCC[C@]2(CC[C@H](CCC#N)O2)C1	x	x	n	x	n	x	x
O=C(NCc1ccc(F)c(F)c1)C1CCCN(c2nc3ccccc3o2)C1 (configuration not stated)	x	x	n	x	n	x	x
CC1SC(=S)N(c2ccc(N(C)C)cc2)C1=O (configuration not stated)	n	n	33	n	n	n	n
CC(c1nc2scc(-c3ccccc3)c2c(=O)[nH]1)N1CCN(CC(=O)NC2CC2)CC1 (configuration not stated)	x	n	n	n	n	x	x
O=C1/C(=C/c2ccco2)SC(=S)N1CCC(=O)N1CCCCC1CCO (configuration not stated)	n	n	30	n	n	n	n
NC(=O)c1ncn([C@@H]2O[C@H](C(=O)N3CCN(CC(=O)Nc4ccccn4)CC3)[C@@H](O)[C@H]2O)n1	x	n	n	x	n	x	x
CCOC(=O)[C@]12CCC=C1N(Cc1ccc3c(c1)OCO3)C(=O)[C@H](CC(=O)NCc1cccc3ccccc13)C2	x	n	n	x	n	x	x
COc1ccc(C(=O)Nc2nc(CC(=O)NCCc3ccccc3)cs2)cc1	n	n	n	n	n	n	x
C=CCNC(=O)c1ccc2c(=O)n(Cc3ccccc3OC)c(=S)[nH]c2c1	n	n	n	n	n	n	x
CC(=O)N1CCN(c2ccc(NCc3ccc(Br)o3)cc2)CC1	x	n	38	n	n	n	n
Cc1ccc(C(=O)N/C(=C/c2ccco2)C(=O)N2CCC(C)CC2)cc1	n	n	n	n	n	n	x
CC(C)(C)c1ccc(-c2cc(NC(=O)Cc3c[nH]c4ccccc34)ccc2Nc2cccnc2)cc1	x	n	41	x	n	x	55
Cc1nn(Cc2ccccc2)c2c1C(c1ccc(Cl)cc1)C(C#N)=C(N)O2 (configuration not stated)	n	n	34	n	n	n	n
C=C[C@]1(C)C=C2C(=O)[C@@]3(O)OC(=O)[C@@]4(CCCC(C)(C)[C@H]34)[C@@]2(O)CC1	x	n	52	x	n	x	n
COC(=O)[C@@H](Cc1c[nH]c2ccccc12)NCc1cccc(B(O)O)c1	x	n	67	n	n	x	61
SMILES	Fam108B inh	TCR-CD3 inh	mABHD4 FP	HTRA1 inhibitor	SIAE inh	PME-1 inh	ABHD4 confirm
F[B-](F)(F)c1cc2ccccc2s1	x	n	87	n	n	x	72
CC(C)C(NC(=O)C1CCCCC1)C(=O)NC1CCCC(C)C1C (configuration not stated)	n	x	x	n	x	n	x
COc1ccccc1CN(C)C(=O)CN1CCN(C(=O)c2cccs2)CC1	x	n	n	n	n	n	x
CC(C)(C)c1ccc(S(=O)(=O)Nc2noc3ccccc23)cc1	n	n	30	n	n	n	n
F[B-](F)(F)c1cc2cc(Br)ccc2s1	x	x	x	n	x	x	x
CC(=O)C1C(=O)c2c(cccc2[N+](=O)[O-])C1=Nc1cccc(Cl)c1 (configuration not stated)	n	n	36	n	n	n	61
Cc1[nH]n(-c2ncc(-c3ccccc3)s2)c(=O)c1C(c1ccc(Cl)cc1)C(C#N)C#N (configuration not stated)	n	n	49	n	n	n	52
Cc1nn(CCCC(=O)NCCc2ccccc2)c(=O)c2nccn12	n	n	n	n	n	n	x
CC(=O)N(c1ccc2oc(=O)sc2c1)S(=O)(=O)c1ccccc1	n	n	n	n	n	n	x
CCCc1ccc(-c2cc(NC(=O)Cc3c[nH]c4ccccc34)ccc2Nc2cccnc2)cc1	x	n	42	x	n	x	39
[O-]C(=C(C(=S)Nc1cccc2ccccc12)[n+]1cccc(CO)c1)c1ccc(Cl)s1	x	n	30	n	n	x	63
COc1ccc(Cn2cc(CN3[C@@H](Cc4ccccc4)COc4cc(Br)ccc4S3(=O)=O)nn2)cc1	x	x	n	x	n	x	x
O=C(CN1CCc2onc(-c3cccc(-n4cc(CO)nn4)c3)c2C1=O)N1CCOCC1	x	x	n	x	n	x	x
O=c1[nH][nH]c(C(F)(F)F)c1C=Nc1ccccc1	n	n	n	n	n	n	x
CCN(CC)S(=O)(=O)c1ccc(N2CCCCC2)c(NC(=O)C2CSC3(C)CCC(=O)N23)c1 (configuration not stated)	x	n	40	n	n	x	36
CCCCCOc1ccc(Br)cc1CSC(=N)N	x	n	40	n	n	x	49
CNC(=O)COc1ccc(Cl)c2cccnc12	n	n	n	n	n	n	x
CNc1ccc(/C=C(\CCC(=O)O)c2nc3ccccc3s2)cc1[N+](=O)[O-]	n	n	47	n	n	n	54
CCOC(=O)/C(=N\Nc1ccccc1)P(=O)(c1ccccc1)c1ccccc1	n	n	30	n	n	n	n
COc1cc(/C=N/NC(=O)[C@H](Cc2c[nH]c3ccccc23)NC(=O)OCC(C)C)cc([N+](=O)[O-])c1O	n	n	41	n	33	30	49
C#CCN1CC(N(C)CCOC(=O)CC2C=CCC2)CS1(=O)=O (configuration not stated)	x	x	n	x	n	x	x
COc1cc(/C=C2\SC(=O)N(c3cccc(Cl)c3)C2=O)cc([N+](=O)[O-])c1O	x	n	37	n	n	x	41
O=C(c1ccccc1)N1CCN(c2ccc(NCc3ccc4c(c3)OCO4)cc2)CC1	n	n	n	n	n	n	x

Compound activity deposited in PubChem by The Scripps Research Institute Molecular Screening Center.
